Assay results from different studies.
Each line is one published result; the experiments were not run side by side.
Cell line: HeLa
Read-out: cell growth or viability

Structure (SMILES)	method	time	CC50
COCCN1CCN(c2nc(SCCc3ccccc3)c(C#N)c3c2COC(C)(C)C3)CC1			< 50 µM
COC(=O)[C@@H]1Cc2c([nH]c3ccccc23)[C@@H](c2ccc3c(c2)OCO3)N1	MTT	48 h	10 µg/mL
Cc1nc2ccc(Cl)cn2c1C(=O)N1CCN(Cc2cn(-c3ccccc3Cl)nn2)CC1	resazurin		> 100 µM
O=[N+]([O-])c1ccc(-c2nc3cccc(O)c3[nH]2)o1	resazurin	72 h	20 µM
CCOP(=O)(OCC)[C@@H]1C[C@@H](n2cc(-c3nccn3C)nn2)ON1C		72 h	> 250 µM
COC(=O)c1ccnc(C(=O)OC)c1			> 1000 µM
CCOP(=O)(OCC)[C@@H]1C[C@@H](n2cc(C(=O)OC)nn2)ON1C (relative stereo)		72 h	> 250 µM
CSSc1ccccc1C(=O)O	MTT	48 h	409 µM
Cc1nc2ccc(Cl)cn2c1C(=O)N1CCN(Cc2cn(-c3ccc(Br)cc3)nn2)CC1	resazurin		> 100 µM
O=C(O)c1ccc(O)c2ncccc12			> 1000 µM
Cc1nc2ccc(Cl)cn2c1C(=O)N1CCN(Cc2cn(-c3ccc(F)c(Cl)c3)nn2)CC1	resazurin		> 100 µM
CN1CC[C@H](c2c(O)cc(O)c3c(=O)cc(-c4ccccc4Cl)oc23)[C@H](O)C1	MTT	72 h	0.12 µM
CCOP(=O)(OCC)[C@@H]1C[C@@H](n2cc(Cn3cnc4c(N)ncnc43)nn2)ON1C (racemic)		72 h	> 250 µM
Cc1nc2ccc(Cl)cn2c1C(=O)N1CCN(Cc2cn(-c3ccccc3F)nn2)CC1	resazurin		> 100 µM
CCOP(=O)(OCC)[C@@H]1C[C@H](n2cc(Cn3cc(C)c(=O)[nH]c3=O)nn2)ON1C (racemic)		72 h	> 250 µM
Cc1ccn2c(C(=O)N3CCN(Cc4cn(-c5ccc(Br)cc5)nn4)CC3)c(C)nc2c1	resazurin		> 100 µM
